According to ChEMBL document CHEMBL1140448 (J Med Chem, 2005):

Tests used:
Rattus norvegicus [1] = species: Rattus norvegicus; test: Inhibitory concentration on PRL release from rat pituitary cells; assay type: functional, cell-based; conditions: Pituitary gland cell
How it was run: (§1)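 Anterior pituitaries from female Wistar rats (180-200 g) dispersed with dispase. Cells seeded at (0.5-5) × 10^5 per well in MEM with 10% FCS and attached at least 3 days. Then 4 h incubation with or without analogue plus 10 nM GHRH, four dishes per group. Rat GH and PRL measured by commercial assay; response given as % change versus untreated control dishes.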

[2] = target: Somatostatin receptor type 2 (Homo sapiens, UniProt P30874); test: Inhibitory concentration against human somatostatin receptor type 2 in CC531 cells; assay type: cell-based
Chain of Somatostatin receptor type 2 (P30874 whole entry): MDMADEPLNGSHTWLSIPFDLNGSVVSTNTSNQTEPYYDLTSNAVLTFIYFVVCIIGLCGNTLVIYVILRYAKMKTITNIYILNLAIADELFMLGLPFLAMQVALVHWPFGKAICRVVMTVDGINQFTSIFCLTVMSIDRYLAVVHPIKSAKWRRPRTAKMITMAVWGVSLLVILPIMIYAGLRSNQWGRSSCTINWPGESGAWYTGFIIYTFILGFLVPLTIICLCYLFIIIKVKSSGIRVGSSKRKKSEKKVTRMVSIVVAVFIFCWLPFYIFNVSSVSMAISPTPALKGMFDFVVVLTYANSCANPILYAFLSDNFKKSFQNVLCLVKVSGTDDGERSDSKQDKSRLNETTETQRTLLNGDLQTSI
How it was run: (§2)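 Competitive binding on membranes (25-50 µg protein) from stably transfected cells expressing one human sst subtype: CC531 for sst2, CHO-K1 for sst3 and sst5. Stopped with ice-cold Hepes buffer pH 7.6 and centrifuged; washed pellet γ-counted. Nonspecific binding taken with 1 µM unlabeled SRIF analogue.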

[3] = target: Somatostatin receptor type 3 (Homo sapiens, UniProt P32745); test: Inhibitory concentration against human somatostatin receptor type 3 in CHO-K1 cells; assay type: cell-based; how it was run: as §2
Chain of Somatostatin receptor type 3 (P32745 whole entry): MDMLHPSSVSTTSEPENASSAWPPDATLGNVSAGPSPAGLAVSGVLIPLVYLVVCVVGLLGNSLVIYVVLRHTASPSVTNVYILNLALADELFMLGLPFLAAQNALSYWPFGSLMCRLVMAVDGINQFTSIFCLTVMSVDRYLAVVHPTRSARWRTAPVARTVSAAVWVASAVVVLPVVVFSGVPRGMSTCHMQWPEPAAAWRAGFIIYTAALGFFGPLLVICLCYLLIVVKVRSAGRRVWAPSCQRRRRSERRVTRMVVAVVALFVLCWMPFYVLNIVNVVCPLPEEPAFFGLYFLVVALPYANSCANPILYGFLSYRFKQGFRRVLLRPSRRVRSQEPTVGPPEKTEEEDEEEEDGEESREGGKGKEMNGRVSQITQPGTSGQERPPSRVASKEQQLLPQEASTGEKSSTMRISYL

[4] = target: Somatostatin receptor type 5 (Homo sapiens, UniProt P35346); test: Inhibitory concentration against human somatostatin receptor type 5 in CHO-K1 cells; assay type: cell-based; how it was run: as §2
Chain of Somatostatin receptor type 5 (P35346 whole entry): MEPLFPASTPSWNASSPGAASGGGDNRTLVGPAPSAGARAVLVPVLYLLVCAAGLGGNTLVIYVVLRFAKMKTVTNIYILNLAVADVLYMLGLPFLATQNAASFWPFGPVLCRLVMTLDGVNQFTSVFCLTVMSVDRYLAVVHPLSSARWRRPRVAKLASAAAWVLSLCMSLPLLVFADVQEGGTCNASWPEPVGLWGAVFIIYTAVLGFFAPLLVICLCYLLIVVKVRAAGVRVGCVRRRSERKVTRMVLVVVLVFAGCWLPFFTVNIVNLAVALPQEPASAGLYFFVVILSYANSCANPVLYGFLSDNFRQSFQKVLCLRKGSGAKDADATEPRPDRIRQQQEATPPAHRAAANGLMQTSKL

Rattus norvegicus [5] = species: Rattus norvegicus; test: Inhibitory concentration on GH release from rat pituitary cells; assay type: functional, cell-based; conditions: Pituitary gland cell; how it was run: as §1
Rattus norvegicus [6] = species: Rattus norvegicus; test: Percent inhibition on GH release from rat pituitary cells; assay type: functional, Pituitary gland cell; design: concentration or dose not given beside the values; how it was run: as §1
Rattus norvegicus [7] = species: Rattus norvegicus; test: Percent inhibition on PRL release from rat pituitary cells; assay type: functional, Pituitary gland cell; design: concentration or dose not given beside the values; how it was run: as §1

| Structure (SMILES) | IC50 (Rattus norvegicus [1]) [nM] | IC50 [2] [nM] | IC50 [3] [nM] | IC50 [4] [nM] | IC50 (Rattus norvegicus [5]) [nM] | Inhibition (Rattus norvegicus [6]) [%] | Inhibition (Rattus norvegicus [7]) [%] |
| --- | --- | --- | --- | --- | --- | --- | --- |
| CC(C)[C@@H]1NC(=O)[C@H](CCCCN)NC(=O)[C@@H](Cc2c[nH]c3ccccc23)NC(=O)[C@H](Cc2ccc(O)cc2)NC(=O)[C@@H](NC(=O)[C@H](N)Cc2ccc(N)cc2)CSSC[C@@H](C(=O)N[C@@H](CC(=O)O)C(N)=O)NC1=O [listing 1 of 2 here] | 26 | 11 | > 1000 | 54 | 14.8 |  |  |
| CC(C)[C@@H]1NC(=O)[C@H](CCCCN)NC(=O)[C@@H](Cc2c[nH]c3ccccc23)NC(=O)[C@H](Cc2ccc(O)cc2)NC(=O)[C@@H](NC(=O)[C@H](N)Cc2ccc(N)cc2)CSSC[C@@H](C(=O)N[C@H](C(N)=O)[C@@H](C)O)NC1=O [listing 1 of 2 here] |  |  |  |  |  | 47 | 20 |
| CC(C)[C@@H]1NC(=O)[C@H](CCCCN)NC(=O)[C@@H](Cc2c[nH]c3ccccc23)NC(=O)[C@H](Cc2ccc(O)cc2)NC(=O)[C@@H](NC(=O)[C@H](N)Cc2ccc(N)cc2)CSSC[C@@H](C(=O)N[C@@H](C(N)=O)[C@H](C)O)NC1=O [listing 1 of 2 here] |  | 17 | > 1000 |  |  |  |  |
| C[C@H](N)C(=O)NCC(=O)N[C@H]1CSSC[C@@H](C(=O)O)NC(=O)[C@H](CO)NC(=O)[C@H]([C@@H](C)O)NC(=O)[C@H](Cc2ccccc2)NC(=O)[C@H]([C@@H](C)O)NC(=O)[C@H](CCCCN)NC(=O)[C@H](Cc2c[nH]c3ccccc23)NC(=O)[C@H](Cc2ccccc2)NC(=O)[C@H](Cc2ccccc2)NC(=O)[C@H](CC(N)=O)NC(=O)[C@H](CCCCN)NC1=O [SOMATOSTATIN] | 0.2 |  |  |  | 0.1 | 66 | 30 |
| CC(C)[C@@H]1NC(=O)[C@H](CCCCN)NC(=O)[C@@H](Cc2c[nH]c3ccccc23)NC(=O)[C@H](Cc2ccc(O)c(I)c2)NC(=O)[C@@H](NC(=O)[C@H](N)Cc2ccc(N)c(I)c2)CSSC[C@@H](C(=O)N[C@@H](CC(=O)O)C(N)=O)NC1=O [listing 1 of 2 here] |  | 1.9 | > 1000 | 2.9 |  |  |  |
| CC(C)[C@@H]1NC(=O)[C@H](CCCCN)NC(=O)[C@@H](Cc2c[nH]c3ccccc23)NC(=O)[C@H](Cc2ccc(O)cc2)NC(=O)[C@@H](NC(=O)[C@H](N)Cc2ccc(N)cc2)CSSC[C@@H](C(=O)N[C@H](CC(=O)O)C(N)=O)NC1=O [listing 1 of 2 here] | > 100 | 1.1 | > 1000 | 30 |  |  |  |
| CC(C)[C@@H]1NC(=O)[C@H](CCCCN)NC(=O)[C@@H](Cc2c[nH]c3ccccc23)NC(=O)[C@H](Cc2ccc(O)cc2)NC(=O)[C@@H](NC(=O)[C@H](N)Cc2ccc(N)cc2)CSSC[C@@H](C(=O)N[C@@H](C(N)=O)[C@H](C)O)NC1=O [listing 2 of 2 here] |  |  |  |  |  | -11 | 8 |
| CC(C)[C@@H]1NC(=O)[C@H](CCCCN)NC(=O)[C@@H](Cc2c[nH]c3ccccc23)NC(=O)[C@H](Cc2ccc(O)c(I)c2)NC(=O)[C@@H](NC(=O)[C@H](N)Cc2ccc(N)c(I)c2)CSSC[C@@H](C(=O)N[C@H](C(N)=O)[C@@H](C)O)NC1=O [listing 1 of 2 here] |  |  |  |  |  | 58 | 29 |
| CC(C)[C@@H]1NC(=O)[C@H](CCCCN)NC(=O)[C@@H](Cc2c[nH]c3ccccc23)NC(=O)[C@H](Cc2ccc(O)cc2)NC(=O)[C@@H](NC(=O)[C@H](N)Cc2ccc(N)c(I)c2)CSSC[C@@H](C(=O)N[C@H](C(N)=O)[C@@H](C)O)NC1=O [listing 1 of 2 here] | 0.1 | 1.4 | > 1000 |  | 0.1 |  |  |
| CC(C)[C@@H]1NC(=O)[C@H](CCCCN)NC(=O)[C@@H](Cc2c[nH]c3ccccc23)NC(=O)[C@H](Cc2ccc(O)c(I)c2)NC(=O)[C@@H](NC(=O)[C@H](N)Cc2ccc(N)c(I)c2)CSSC[C@@H](C(=O)N[C@@H](CC(=O)O)C(N)=O)NC1=O [listing 2 of 2 here] |  |  |  |  |  | 55 | 15 |
| CC(C)[C@@H]1NC(=O)[C@H](CCCCN)NC(=O)[C@@H](Cc2c[nH]c3ccccc23)NC(=O)[C@H](Cc2ccc(O)cc2)NC(=O)[C@@H](NC(=O)[C@H](N)Cc2ccc(N)cc2)CSSC[C@@H](C(=O)N[C@H](CC(=O)O)C(N)=O)NC1=O [listing 2 of 2 here] |  |  |  |  |  | 18 | 11 |
| CC(C)[C@@H]1NC(=O)[C@H](CCCCN)NC(=O)[C@@H](Cc2c[nH]c3ccccc23)NC(=O)[C@H](Cc2ccc(O)cc2)NC(=O)[C@@H](NC(=O)[C@H](N)Cc2ccc(N)c(I)c2)CSSC[C@@H](C(=O)N[C@H](C(N)=O)[C@@H](C)O)NC1=O [listing 2 of 2 here] |  |  |  |  |  | 60 | 35 |
| CC(C)[C@@H]1NC(=O)[C@H](CCCCN)NC(=O)[C@@H](Cc2c[nH]c3ccccc23)NC(=O)[C@H](Cc2ccc(O)cc2)NC(=O)[C@@H](NC(=O)[C@H](N)Cc2ccc(N)c(I)c2)CSSC[C@@H](C(=O)N[C@@H](CC(=O)O)C(N)=O)NC1=O [listing 1 of 2 here] |  |  |  |  |  | 17 | 12 |
| CC(C)[C@@H]1NC(=O)[C@H](CCCCN)NC(=O)[C@@H](Cc2c[nH]c3ccccc23)NC(=O)[C@H](Cc2ccc(O)cc2)NC(=O)[C@@H](NC(=O)[C@H](N)Cc2ccccc2)CSSC[C@@H](C(=O)N[C@@H](CC(=O)O)C(N)=O)NC1=O |  | 18.6 | > 1000 |  | 1.1 |  |  |
| CC(C)[C@@H]1NC(=O)[C@H](CCCCN)NC(=O)[C@@H](Cc2c[nH]c3ccccc23)NC(=O)[C@H](Cc2ccc(O)c(I)c2)NC(=O)[C@@H](NC(=O)[C@H](N)Cc2ccc(N)cc2)CSSC[C@@H](C(=O)N[C@H](C(N)=O)[C@@H](C)O)NC1=O [listing 1 of 2 here] |  | 6.2 | > 1000 |  |  |  |  |
| CC(C)[C@@H]1NC(=O)[C@H](CCCCN)NC(=O)[C@@H](Cc2c[nH]c3ccccc23)NC(=O)[C@H](Cc2ccc(O)c(I)c2)NC(=O)[C@@H](NC(=O)[C@H](N)Cc2ccc(N)c(I)c2)CSSC[C@@H](C(=O)N[C@H](C(N)=O)[C@@H](C)O)NC1=O [listing 2 of 2 here] | 0.23 | 0.63 | > 1000 |  | 0.15 |  |  |
| CC(C)[C@@H]1NC(=O)[C@H](CCCCN)NC(=O)[C@@H](Cc2c[nH]c3ccccc23)NC(=O)[C@H](Cc2ccc(O)c(I)c2)NC(=O)[C@@H](NC(=O)[C@H](N)Cc2ccc(N)cc2)CSSC[C@@H](C(=O)N[C@H](C(N)=O)[C@@H](C)O)NC1=O [listing 2 of 2 here] |  |  |  |  |  | 12 | 14 |
| CC(C)[C@@H]1NC(=O)[C@H](CCCCN)NC(=O)[C@@H](Cc2c[nH]c3ccccc23)NC(=O)[C@H](Cc2ccc(O)cc2)NC(=O)[C@@H](NC(=O)[C@H](N)Cc2ccc(N)cc2)CSSC[C@@H](C(=O)N[C@@H](CC(=O)O)C(N)=O)NC1=O [listing 2 of 2 here] |  |  |  |  |  | 41 | -9 |
| CC(C)[C@@H]1NC(=O)[C@H](CCCCN)NC(=O)[C@@H](Cc2c[nH]c3ccccc23)NC(=O)[C@H](Cc2ccc(O)cc2)NC(=O)[C@@H](NC(=O)[C@H](N)Cc2ccc(N)cc2)CSSC[C@@H](C(=O)N[C@H](C(N)=O)[C@@H](C)O)NC1=O [listing 2 of 2 here] | 2.2 | 1.6 | > 1000 |  | 0.08 |  |  |
| CC(C)[C@@H]1NC(=O)[C@H](CCCCN)NC(=O)[C@@H](Cc2c[nH]c3ccccc23)NC(=O)[C@H](Cc2ccc(O)cc2)NC(=O)[C@@H](NC(=O)[C@H](N)Cc2ccc(N)c(I)c2)CSSC[C@@H](C(=O)N[C@@H](CC(=O)O)C(N)=O)NC1=O [listing 2 of 2 here] |  | 12 | > 1000 | 74 |  |  |  |
